From ChEMBL document CHEMBL1141653, “New bis(2-aminoimidazoline) and bisguanidine DNA minor groove binders with potent in vivo antitrypanosomal and antiplasmodial activity” (J Med Chem, 2008)
pIC50: −log10 of the molar value. Activity calls are given as the source filed them. No cut-off for these calls is given here.

Columns and labels:
[1] = Selectivity index, ratio of IC50 for rat L6 cells to IC50 for Trypanosoma brucei rhodesiense STIB900; format: functional
Method in brief: (§1)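 Ratio of the IC₅₀ on L-6 rat skeletal myoblasts to the parasite IC₅₀. Cytotoxicity measured in RPMI 1640 with L-glutamine and 10% FBS, serial dilutions 90 to 0.123 µg/mL, duplicate. After 72 h, Alamar blue (resazurin) added for 2 h. Fluorescence read at ex 536 / em 588 nm.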

[2] = system: Ferriprotoporphyrin IX; assay: Inhibition of ferriprotoporphyrin 9 biomineralization at 1 mg/ml; format: functional
Method in brief: (§2)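 β-Hematin formation: hemin chloride (0.5 mg/mL in DMSO) with 0.5 M sodium acetate pH 4.4 and drug dilutions, 37 °C for 18–24 h. Pellet washed with DMSO, dissolved in 0.1 N NaOH, A405 read. Percent inhibition relative to solvent control. IC₅₀ derived, or percent inhibition at 1 mg/mL (highest concentration) given when no IC₅₀.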

[3] = Selectivity index, ratio of IC50 for rat L6 cells to IC50 for Plasmodium falciparum K1; format: functional; method in brief: as §1
[4] = system: Plasmodium falciparum; assay: Antiplasmodial activity against Plasmodium falciparum K1 in [3H]hypoxanthine incorporation assay; format: functional, organism-based; conditions: K1, 72 h
Method in brief: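 K1 erythrocytic stages in RPMI 1640 without hypoxanthine with AlbuMax, human A⁺ red cells at 2.5% hematocrit, 0.3% parasitemia. Compounds taken from 10 mg/mL DMSO stock, tested as serial doubling dilutions at 37 °C in 4% CO₂/3% O₂/93% N₂. After 48 h, ³H-hypoxanthine (0.5 µCi) added for 24 h more; incorporation by scintillation counting. IC₅₀ from sigmoidal curves.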

[5] = Binding affinity for DNA assessed as thermal melting temperature
Method in brief: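 Thermal melting of poly(dA)·poly(dT): DNA at 40 µM base with compound at 12 µM (ratio 0.3) in MES 0.01 M / EDTA 0.001 M buffer, pH 6.25. A260 followed from 20 to 95 °C at 0.5 °C/min. Value is ΔTm.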

[6] = system: Mus musculus; assay: Toxicity in Plasmodium berghei ANKA infected NMRI mice (Mus musculus) at 50 mg/kg, intraperitoneally for 4 days; format: organism-based; set-up: dose 50 mg/kg, route intraperitoneal; conditions: in vivo, ip, 96 h
Method in brief: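 Toxicity recorded in the P. berghei ANKA model. Female NMRI mice (20–22 g), three per group, infected iv with 2 × 10⁷ parasitized erythrocytes. Compound in DMSO diluted 10-fold in water, dosed ip at 4, 24, 48 and 72 h post-infection. Survival followed up to 30 days after infection.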

[7] = system: Trypanosoma brucei rhodesiense; assay: Antitrypanosomal activity against Trypanosoma brucei rhodesiense STIB900; format: functional, organism-based
Method in brief: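 Bloodstream forms (10⁴ per well) in MEM with 15% heat-inactivated horse serum, 25 mM HEPES, 2-mercaptoethanol, hypoxanthine. 3-fold serial dilutions from 90 to 0.123 µg/mL, in duplicate. Incubation 72 h at 37 °C, 5% CO₂. Resazurin then added for 2–4 h more. Fluorescence read at ex 536 / em 588 nm.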

[8] = system: L6; assay: Cytotoxicity against rat L6 cells; format: cell-based
[9] = system: Trypanosoma brucei rhodesiense; assay: Antitrypanosomal activity against Trypanosoma brucei rhodesiense STIB900 infected NMRI mouse assessed as survival of animals administered at 20 mg/kg, ip after 4 days; format: functional; conditions: route intraperitoneal
Method in brief: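 Mice infected ip with 2 × 10⁴ bloodstream forms of T. b. rhodesiense STIB900. Groups of four treated ip on days 3–6, untreated control group. Parasitemia checked every second day to day 14, then twice weekly to day 60. Deaths recorded for mean survival time. Surviving aparasitemic mice at 60 days counted as cured.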

[10] = system: Plasmodium berghei (ANKA); assay: Antiplasmodial activity as survival against Plasmodium berghei ANKA infection in NMRI mice (Mus musculus) at 20 mg/kg intraperitoneal dose for 4 days
[11] = system: Ferriprotoporphyrin IX; assay: Inhibition of ferriprotoporphyrin 9 biomineralization; format: functional; method in brief: as §2
[12] = system: Plasmodium berghei (ANKA); assay: Antiplasmodial activity against parasitemia in Plasmodium berghei ANKA infected NMRI mice (Mus musculus) at 20 mg/kg intraperitoneal dose after 4 days
[13] = system: Trypanosoma brucei rhodesiense; assay: Antitrypanosomal activity against Trypanosoma brucei rhodesiense STIB900 infected NMRI mouse assessed as number of cured animals at 20 mg/kg, ip after 4 days; format: functional, organism-based; set-up: dose 20 mg/kg
Method in brief: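 Mice infected ip with 2 × 10⁴ STIB900 bloodstream forms. Groups of four treated ip on days 3–6, with an untreated control group. Parasitemia checked every second day to day 14, then twice weekly to day 60. Mice surviving and aparasitemic at 60 days counted as cured.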

[14] = system: Plasmodium berghei; assay: Antiplasmodial activity as survival against Plasmodium berghei ANKA infection in NMRI mice (Mus musculus) at 30 mg/kg intraperitoneal dose for 4 days
[15] = system: Plasmodium berghei; assay: Antiplasmodial activity against parasitemia in Plasmodium berghei ANKA infected NMRI mice (Mus musculus) at 30 mg/kg intraperitoneal dose after 4 days

| Structure (SMILES) | Ratio IC50 [1] | inhibition [2] | Ratio IC50 [3] | pIC50 [4] | ΔTm [5] | Activity [6] | pIC50 [7] | pIC50 [8] | Survival [9] | Survival [10] | pIC50 [11] | Activity [12] | Activity [13] | Survival [14] | Activity [15] |
| --- | --- | --- | --- | --- | --- | --- | --- | --- | --- | --- | --- | --- | --- | --- | --- |
| Cl.N=C(N)Nc1ccc(C2CCN(c3ccc(NC(=N)N)cc3)CC2)cc1 | 111 | 0% | 585 | 7.39 | 30 °C | Toxic | 6.66 | 4.62 | – | – | – | – | – | – | – |
| Cl.c1cc(C2CCN(c3ccc(NC4=NCCN4)cc3)CC2)ccc1NC1=NCCN1 | 3474 | 0% | 12000 | 7.96 | 35 °C | – | 7.42 | 3.88 | >47.25 days | – | – | – | – | – | – |
| c1cc(N2CCN(c3ccc(NC4=NCCN4)cc3)CC2)ccc1NC1=NCCN1 | 881 | – | 8455 | 7.91 | 38.8 °C | – | 6.93 | 3.98 | – | 7 days | 3.89 | 0% | – | – | – |
| N=C(N)Nc1ccc2c(c1)Cc1ccc(NC(=N)N)cc1C2 | 15 | 0% | 83 | 8.06 | 31.1 °C | Toxic | 7.30 | 6.14 | – | – | – | – | – | – | – |
| c1cc(NC2=NCCN2)ccc1CCc1ccc(NC2=NCCN2)cc1 | 646 | 0% | 2181 | 7.80 | 31.2 °C | – | 7.27 | 4.46 | >60 days | – | – | – | Active | – | – |
| c1cc(Nc2ccc(NC3=NCCN3)cc2)ccc1NC1=NCCN1 | 3072 | – | 24000 | 8.06 | 38.5 °C | – | 7.16 | 3.67 | – | 7 days | 3.37 | 65.51% | – | – | – |
| c1cc2c(cc1NC1=NCCN1)Cc1ccc(NC3=NCCN3)cc1C2 | 620 | – | 2000 | 7.73 | 33.2 °C | – | 7.22 | 4.43 | >60 days | – | 3.79 | – | Active | – | – |
| Cl.O=C(Nc1ccc(NC2=NCCN2)cc1)Nc1ccc(NC2=NCCN2)cc1 | 852 | – | 3714 | 7.55 | 31 °C | – | 6.91 | 3.98 | >60 days | – | 3.41 | – | Active | – | – |
| c1cc(Oc2ccc(NC3=NCCN3)cc2)ccc1NC1=NCCN1 | 88 | 0% | 1079 | 7.42 | 27.1 °C | – | 6.33 | 4.39 | – | – | – | – | – | 7 days | 44.1% |
